Data on 36 compounds can be found in ChEMBL document CHEMBL1124951, “N-phenyl-2-pyridinecarbothioamides as gastric mucosal protectants” (J Med Chem, 1990).

Series [1] concerns Rattus norvegicus. Description: Compound was evaluated for antisecretory action in the pylorus-ligated rat model (PLR) at 100 mg/kg (po); No significant activity at 100 mg/kg. Type of series: functional, organism-based. In outline:
(§1)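 Drug or vehicle given orally. After 1 h, rats anesthetized with methohexital (30 mg/kg ip) and the pylorus ligated through a midline incision. Killed by CO2 4 h after surgery. Gastric volume measured and acid titrated to pH 7.0 with 0.1 N NaOH. Total acid output (microequivalents per 4 h) = volume × acid concentration.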

The species entered for series [2] is Rattus norvegicus. In words: Effective dose against ethanol-induced gastric lesions in male albino rat when given perorally was determined; 0.2-4.7. Type of series: functional. The following applies: Stomach, po. The method, boiled down: (§2)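 Charles River male albino rats (190-219 g), food withheld 18-24 h with water available. Drug or vehicle given orally 1 h before ethanol (1 mL per rat po). Rats killed by CO2 asphyxiation 1 h after ethanol. Lesions scored single blind by size (mm2) and number per size category. Percent inhibition taken against the vehicle group mean; ED50 with 95% confidence limits obtained by regression of dose-response data.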

Series [3] concerns Rattus norvegicus. Description: Compound was evaluated for activity in stress-induced ulcer rat (po). The series is classed as functional. In outline: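 Rats dosed po with drug or vehicle 30 min before immobilization in restrainers at 4-5 °C for 3 h, then euthanized. Gastric ulcers graded by size and number, with percent inhibition taken against the control mean.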
Series [4] is described as follows: Compound was evaluated for lethal activity through acute lethality model when given perorally. To be noted: rat, in vivo, po. Type of series: ADME, organism-based.
Series [5] has as its system Rattus norvegicus. In words: Percent inhibition against ethanol-induced gastric lesions in male albino rat was determined at a dose of 10 mg/Kg. The series is classed as functional. To be noted: Stomach. In outline:
as §2

The test system of series [6] is Rattus norvegicus. Description: Percent inhibition against ethanol-induced gastric lesions in male albino rat was determined at a dose of 25 mg/Kg. The following applies: Stomach. The series is classed as functional. The method, boiled down:
as §2

Series [7] has as its system Rattus norvegicus. Description: Percent inhibition against ethanol-induced gastric lesions in male albino rat was determined at a dose of 5 mg/Kg (po). The series is classed as functional. The following applies: Stomach. In outline:
as §2

The species entered for series [8] is Rattus norvegicus. Description: Effective dose against ethanol-induced gastric lesions in male albino rat when given perorally was determined; 1.2-5.9. Type of series: functional. To be noted: Stomach, po. In outline:
as §2

In series [9] the test system is Rattus norvegicus. Description: Percent inhibition against ethanol-induced gastric lesions in male albino rat was determined at a dose of 5 mg/Kg. Type of series: functional. To be noted: Stomach. The method, boiled down:
as §2

The test system of series [10] is Rattus norvegicus. Description: Percent inhibition against ethanol-induced gastric lesions in male albino rat was determined at a dose of 100 mg/Kg (po). The following applies: Stomach. The series is classed as functional. The method, boiled down:
as §2

For series [11], the system named is Rattus norvegicus. In words: Percent inhibition against ethanol-induced gastric lesions in male albino rat was determined at a dose of 50 mg/Kg (po). Type of series: functional. To be noted: Stomach. The method, boiled down: as §2
For series [12], the species on record is Rattus norvegicus. In words: Compound was evaluated for activity in stress-induced ulcers. Type of series: functional. In outline: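 Rats dosed po with drug or vehicle 30 min before immobilization in restrainers at 4-5 °C for 3 h, then euthanized. Gastric ulcers graded by size and number, with percent inhibition taken against the control mean. ED50 with 95% confidence limits obtained by regression of dose-response data.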

The species named for series [13] is Rattus norvegicus. In words: Compound was evaluated for activity in acute lethality model. To be noted: in vivo. The series is classed as ADME, organism-based.
For series [14], the species on record is Rattus norvegicus. Description: Compound was evaluated for antisecretory action in the pylorus-ligated rat model (PLR). The series is classed as functional. In outline:
as §1

Series [15] has as its system Rattus norvegicus. Description: Compound was evaluated for activity against ethanol-induced gastric lesions mg/kg;NS=No significant activity at 25 mg/kg. Type of series: functional, organism-based. Details: dose 25 mg/kg. To be noted: Stomach. The method, boiled down:
as §2

The species entered for series [16] is Rattus norvegicus. In words: Effective dose against ethanol-induced gastric lesions in male albino rat when given perorally was determined; 3.0-10. The series is classed as functional. The following applies: Stomach, po. In outline: as §2
The species entered for series [17] is Rattus norvegicus. Description: Effective dose against ethanol-induced gastric lesions in male albino rat when given perorally was determined; 0.5-1.5. The series is classed as functional. To be noted: Stomach, po. The method, boiled down:
as §2

The species entered for series [18] is Rattus norvegicus. In words: Compound was evaluated for activity against ethanol-induced gastric lesions. The series is classed as functional. The following applies: Stomach. In outline: as §2
Series [19] relates to Rattus norvegicus. Description: Compound was evaluated for antisecretory action in the pylorus-ligated rat model (PLR) at 100 mg/kg;NS=No significant activity at 100 mg/kg. Type of series: functional, organism-based. The method, boiled down:
as §1

The species named for series [20] is Rattus norvegicus. Description: Compound was evaluated for activity in acute lethality model; NL=Not lethal. Type of series: ADME, organism-based. The following applies: in vivo.
The species entered for series [21] is Rattus norvegicus. Description: Effective dose against ethanol-induced gastric lesions in male albino rat when given perorally was determined; 2.4-11. Type of series: functional. To be noted: Stomach, po. In outline:
as §2

The source made the active and inactive calls. The rule behind the calls is not given here.

As usually defined, the ED50 is the dose at which the effect has come halfway, by size or by number of responders. The LD50 is the dose at which mortality reaches 50%. A lower LD50 goes with a more toxic substance. In the case of `S=C(Nc1ccccc1)c1ccccn1`, the ED50 entry in [1] was “inactive”. The ED50 was 1.1 mg/kg in series [2] and 10 mg/kg in series [3]. Further, the LD50 in series [4] was more than 1000 mg/kg. In general, inhibition in vivo refers to the change of the read-out against control, counted positive when it falls. Take `CN(C(=S)c1ccccn1)c1cccc(F)c1`: the inhibition in vivo at 10 mg/kg in series [5] stood at 31%. With `Cc1ccc(NC(=S)c2ccccn2)cc1Cl`, in [6], the inhibition in vivo at 25 mg/kg came to 22%. On to `S=C(Nc1cccc(CN2CCOCC2)c1)c1ccccn1`, for which the inhibition in vivo at 10 mg/kg in series [5] came out at 64%. `CN(C(=S)c1ccccn1)c1cc(F)cc(F)c1`: the inhibition in vivo at 25 mg/kg in [6] came out at 40%. In the case of `COc1ccc(NC(=S)c2ccccn2)cc1OC`, in [7], the inhibition in vivo at 5 mg/kg turned out to be 0%. Take `COc1ccc(NC(=S)c2ccccn2)cc1Cl`: the inhibition in vivo at 25 mg/kg in series [6] amounted to 44%. Take `FC(F)(F)COc1cccc(NC(=S)c2ccccn2)c1`: in series [5], the inhibition in vivo at 10 mg/kg stood at 7%.

For the compound `O=C(Nc1cccc(F)c1)c1ccccn1`, the inhibition in vivo at 10 mg/kg in [5] was determined as 24%.

In turn, `S=C(Nc1ccccn1)c1ccccn1` registered an ED50 in [8] of 2.6 mg/kg. With `N#Cc1cc(NC(=S)c2ccccn2)ccc1F`, the inhibition in vivo at 10 mg/kg in series [5] was found to be 29%.

Consider `CSc1ccc(NC(=S)c2ccccn2)cc1`, for which the inhibition in vivo at 5 mg/kg in [7] was found to be 31%.

For the compound `FC(F)(F)Oc1ccc(NC(=S)c2ccccn2)cc1`, in [9], the inhibition in vivo at 5 mg/kg came out at 35%.

In the case of `Fc1ccccc1/N=C(\S)c1ccccn1`, the inhibition in vivo at 100 mg/kg in series [10] was determined as 69%. Take `S=C(c1ccccn1)N1CCN(c2ccccc2)CC1`: the inhibition in vivo at 50 mg/kg in series [11] is -6%. In the case of `S=C(NCc1ccc2c(c1)OCO2)c1ccccn1`, the inhibition in vivo at 50 mg/kg in series [11] stood at 11%. As to `S=C(Nc1cccc(CN2CCSCC2)c1)c1ccccn1`, the inhibition in vivo at 10 mg/kg in series [5] was 32%. Take `Fc1cc(F)cc(NC(=S)c2ccncc2)c1`: in series [6], the inhibition in vivo at 25 mg/kg was 85%. Same read-out and setting: the same measure for `O=C(Nc1cc(F)cc(F)c1)c1ccccn1`: 11%.

`O=C(O)c1cc(NC(=S)c2ccccn2)ccc1F`: the inhibition in vivo at 10 mg/kg in series [5] was found to be 42%. Still for that read-out and setting: the same measure for `CCN(C(=S)c1ccccn1)c1cc(F)cc(F)c1`: 13%. Turning to `Fc1cc(F)cc(NC(=S)c2cccnc2)c1`, in series [6], the inhibition in vivo at 25 mg/kg is 55%. As to `CNC(=C[N+](=O)[O-])NCCSCc1ccc(CN(C)C)o1` [RANITIDINE], the ED50 in series [12] was 3.6 mg/kg; in series [14] it was 2.4 mg/kg. Also, in [13], the LD50 entry was “Not Active”. For the same compound, the ED50 entry in series [15] was “inactive”. Turning to `CCOC(=O)c1cc(NC(=S)c2ccccn2)ccc1F`, in [5], the inhibition in vivo at 10 mg/kg turned out to be 10%.

Consider `Fc1ccc(NC(=S)c2ccccn2)cc1Cl`, for which, in series [6], the inhibition in vivo at 25 mg/kg was determined as 56%.

Turning to `S=C(c1ccccn1)N1CCCc2ccccc21`, in [5], the inhibition in vivo at 10 mg/kg was found to be 17%.

In series [16], `Cc1ccc(NC(=S)c2ccccn2)cc1F` registered an ED50 of 5.4 mg/kg.

For the compound `N#CN/C(=N\c1ccccc1)c1ccccn1`, the inhibition in vivo at 5 mg/kg in [9] stood at 37%. Regarding `Fc1ccc(NC(=S)c2ccccn2)cc1Cn1ccnc1`, the ED50 in series [17] was 0.9 mg/kg. The compound `O=S(=O)(OC[C@H]1O[C@@H](O[C@]2(COS(=O)(=O)[O][Al]([OH])[OH])O[C@H](OS(=O)(=O)[O][Al]([OH])[OH])[C@@H](OS(=O)(=O)[O][Al]([OH])[OH])[C@@H]2OS(=O)(=O)[O][Al]([OH])[OH])[C@H](OS(=O)(=O)[O][Al]([OH])[OH])[C@@H](OS(=O)(=O)[O][Al]([OH])[OH])[C@@H]1OS(=O)(=O)[O][Al]([OH])[OH])[O][Al]([OH])[OH].[OH][Al]([OH])[OH].[OH][Al]([OH])[OH].[OH][Al]([OH])[OH].[OH][Al]([OH])[OH].[OH][Al]([OH])[OH].[OH][Al]([OH])[OH].[OH][Al]([OH])[OH].[OH][Al]([OH])[OH]` came in with an ED50 in series [18] of 60 mg/kg. Besides, in series [19], the ED50 entry was “inactive”. The LD50 entry in [20] is “Not lethal”.

As for `C[S+]([O-])c1ccc(NC(=S)c2ccccn2)cc1` (centres undefined), the inhibition in vivo at 5 mg/kg in series [9] came out at 54%. Consider `S=C(Nc1cc(Cl)cc(Cl)c1)c1ccccn1`, for which the inhibition in vivo at 25 mg/kg in series [6] is 89%. In the case of `CN1CCN(Cc2cccc(NC(=S)c3ccccn3)c2)CC1`, the inhibition in vivo at 10 mg/kg in series [5] turned out to be 10%.

`S=C(c1ccccn1)N1CCOCC1`: the inhibition in vivo at 50 mg/kg in series [11] stood at 44%.

In the case of `S=C(Nc1ccc(OCc2ccccc2)cc1)c1ccccn1`, the inhibition in vivo at 5 mg/kg in series [7] is 47%. With `S=C(Nc1ccccn1)c1cnccn1`, the ED50 in series [21] was found to be 5.2 mg/kg.
